Data reported in publication PMC9720105 (Redox Biology, 2022).

Columns and labels:
[1] = target: KEAP1 in HEK293T cells (Homo sapiens, UniProt Q14145); assay: KEAP1 degradation in HEK293T cells; format: cell-based; conditions: HEK293T cells; for KEAP1 degradation / expression: 48 h; for KEAP1 degradation efficiency: three lower concentrations, 5 and 24 h
[2] = tested on: NRF2 downstream targets, NQO1 and HO-1; assay: NQO1 and HO-1 protein levels in HEK293T and HCA7 cell lines; format: cell-based; conditions: 48 h
Method in brief: (§1)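 HEK293T, HCA7 and A549 cells were grown in DMEM with 10% FBS and pen/strep; BEAS-2B in LHC-9 with pen/strep; all at 37 °C, 10% CO₂. Cells were exposed to test compound for 48 h, lysed, run on 4–12% SDS-PAGE and transferred to nitrocellulose. Blocking was 5% skim milk for 1 h at RT. Probes were anti-KEAP1, CRBN, NQO1 or HO-1, with HRP anti-β-actin loading control and HRP secondaries. Blots represent 3 independent experiments.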

[3] = target: KEAP1 in HCA7 cells (Homo sapiens, UniProt Q14145); assay: KEAP1 degradation in HCA7 cells; format: cell-based; conditions: 48 h
Sequence of KEAP1 in HCA7 cells (Q14145 whole entry): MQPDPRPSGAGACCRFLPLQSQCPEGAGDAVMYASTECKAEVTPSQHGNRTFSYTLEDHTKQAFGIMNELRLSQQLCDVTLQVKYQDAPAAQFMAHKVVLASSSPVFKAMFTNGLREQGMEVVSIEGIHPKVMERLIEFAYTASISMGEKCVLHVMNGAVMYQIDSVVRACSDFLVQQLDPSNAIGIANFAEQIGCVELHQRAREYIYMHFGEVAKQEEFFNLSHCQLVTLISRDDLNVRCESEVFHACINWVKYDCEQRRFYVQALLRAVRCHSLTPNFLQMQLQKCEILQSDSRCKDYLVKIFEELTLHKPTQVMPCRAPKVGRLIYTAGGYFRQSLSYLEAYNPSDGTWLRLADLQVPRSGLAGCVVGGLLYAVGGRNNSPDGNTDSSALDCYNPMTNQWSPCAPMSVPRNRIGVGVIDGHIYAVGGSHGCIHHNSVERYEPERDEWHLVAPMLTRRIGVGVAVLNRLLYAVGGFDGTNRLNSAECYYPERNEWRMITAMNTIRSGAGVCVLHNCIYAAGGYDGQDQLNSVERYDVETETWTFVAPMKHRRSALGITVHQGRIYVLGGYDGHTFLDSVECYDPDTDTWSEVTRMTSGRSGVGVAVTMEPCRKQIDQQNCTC
Method in brief: as §1

[4] = target: recombinant KEAP1-Kelch domain (Homo sapiens, UniProt Q14145); assay: biochemical; format: binding; conditions: for reduction in KEAP1 binding affinity compared to inhibitor 2: HTRF biochemical assay
Sequence of recombinant KEAP1-Kelch domain (Q14145 312-624): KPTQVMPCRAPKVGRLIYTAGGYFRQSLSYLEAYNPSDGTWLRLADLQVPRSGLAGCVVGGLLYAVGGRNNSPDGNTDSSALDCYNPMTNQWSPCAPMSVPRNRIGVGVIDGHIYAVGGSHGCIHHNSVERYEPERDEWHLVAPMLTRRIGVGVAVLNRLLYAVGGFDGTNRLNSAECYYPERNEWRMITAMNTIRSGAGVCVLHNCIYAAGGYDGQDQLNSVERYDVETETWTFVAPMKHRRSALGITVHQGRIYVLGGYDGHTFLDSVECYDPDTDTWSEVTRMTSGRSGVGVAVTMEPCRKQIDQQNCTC

Sequence of KEAP1 in HEK293T cells (Q14145 whole entry): as the sequence (Q14145 whole entry) above

## COc1cc(C(CC(=O)OC(C)(C)C)c2ccc(C)c(CN3C[C@@H](C)Oc4ccccc4S3(=O)=O)c2)cc2nnn(C)c12 (stereo partly drawn) [Compound 17, tert-Butyl 3-(7-methoxy-1-methyl-1H-benzo[d][1,2,3]triazol-5-yl)-3-(4-methyl-3-(((R)-4-methyl-1,1-dioxido-3,4-dihydro-2H-benzo[b][1,4,5]oxathiazepin-2-yl)methyl)phenyl)propanoate]
[1]
  KEAP1 degradation / expression: no impact
[2]
  HO-1 protein expression: no impact
  NQO1 protein expression: no impact
[3]
  KEAP1 degradation / expression: no impact

## Cc1ccc(C(CC(=O)O)c2cc(OCCCNc3cccc4c3C(=O)N(C3CCC(=O)NC3=O)C4=O)c3c(c2)nnn3C)cc1CN1C[C@@H](C)Oc2ccccc2S1(=O)=O (stereo partly drawn) [Compound 4, 3-(7-(3-((2-(2,6-Dioxopiperidin-3-yl)-1,3-dioxoisoindolin-4-yl)amino)propoxy)-1-methyl-1H-benzo[d][1,2,3]triazol-5-yl)-3-(4-methyl-3-(((R)-4-methyl-1,1-dioxido-3,4-dihydro-2H-benzo[b][1,4,5]oxathiazepin-2-yl)methyl)phenyl)propanoic acid]
[4]
  IC50: 0.267 µM
  reduction in KEAP1 binding affinity compared to inhibitor 2: greater than 3 fold

## Cc1ccc(C(CC(=O)O)c2cc(OCCCCNC(=O)COc3cccc4c3C(=O)N(C3CCC(=O)NC3=O)C4=O)c3c(c2)nnn3C)cc1CN1C[C@@H](C)Oc2ccccc2S1(=O)=O (stereo partly drawn) [Compound 8, 3-(7-(4-(2-((2-(2,6-Dioxopiperidin-3-yl)-1,3-dioxoisoindolin-4-yl)oxy)acetamido)butoxy)-1-methyl-1H-benzo[d][1,2,3]triazol-5-yl)-3-(4-methyl-3-(((R)-4-methyl-1,1-dioxido-3,4-dihydro-2H-benzo[b][1,4,5]oxathiazepin-2-yl)methyl)phenyl)propanoic acid]
[1]; 48 h and 72 h, comparison of 8 and 14
  KEAP1 degradation at longer time points: less effective at longer time points of 48 h and 72 h
[1]
  KEAP1 degradation efficiency: most efficient at degrading KEAP1
[4]
  IC50: 0.066 µM

## Cc1ccc(C(CC(=O)O)c2cc(OCCCCCCNC(=O)COc3cccc4c3C(=O)N(C3CCC(=O)NC3=O)C4=O)c3c(c2)nnn3C)cc1CN1C[C@@H](C)Oc2ccccc2S1(=O)=O (stereo partly drawn) [Compound 10, 3-(7-((6-(2-((2-(2,6-Dioxopiperidin-3-yl)-1,3-dioxoisoindolin-4-yl)oxy)acetamido)hexyl)oxy)-1-methyl-1H-benzo[d][1,2,3]triazol-5-yl)-3-(4-methyl-3-(((R)-4-methyl-1,1-dioxido-3,4-dihydro-2H-benzo[b][1,4,5]oxathiazepin-2-yl)methyl)phenyl)propanoic acid]
[1]
  KEAP1 degradation efficiency: most efficient at degrading KEAP1
[4]
  IC50: 0.127 µM

## Cc1ccc(C(CC(=O)O)c2cc(OCCCCCNC(=O)COc3cccc4c3C(=O)N(C3CCC(=O)NC3=O)C4=O)c3c(c2)nnn3C)cc1CN1C[C@@H](C)Oc2ccccc2S1(=O)=O (stereo partly drawn) [Compound 9, 3-(7-((5-(2-((2-(2,6-Dioxopiperidin-3-yl)-1,3-dioxoisoindolin-4-yl)oxy)acetamido)pentyl)oxy)-1-methyl-1H-benzo[d][1,2,3]triazol-5-yl)-3-(4-methyl-3-(((R)-4-methyl-1,1-dioxido-3,4-dihydro-2H-benzo[b][1,4,5]oxathiazepin-2-yl)methyl)phenyl)propanoic acid]
[4]
  IC50: 0.086 µM

## Cc1ccc(C(CC(=O)O)c2cc(OCCOCCOCCNC(=O)COc3cccc4c3C(=O)N(C3CCC(=O)NC3=O)C4=O)c3c(c2)nnn3C)cc1CN1C[C@@H](C)Oc2ccccc2S1(=O)=O (stereo partly drawn) [Compound 12, 3-(7-(2-(2-(2-(2-((2-(2,6-Dioxopiperidin-3-yl)-1,3-dioxoisoindolin-4-yl)oxy)acetamido)ethoxy)ethoxy)ethoxy)-1-methyl-1H-benzo[d][1,2,3]triazol-5-yl)-3-(4-methyl-3-(((R)-4-methyl-1,1-dioxido-3,4-dihydro-2H-benzo[b][1,4,5]oxathiazepin-2-yl)methyl)phenyl)propanoic acid]
[4]
  IC50: 0.563 µM
  reduction in KEAP1 binding affinity compared to inhibitor 2: greater than 3 fold

## Cc1ccc(C(CC(=O)O)c2cc(OCCOCCOCCNc3cccc4c3C(=O)N(C3CCC(=O)NC3=O)C4=O)c3c(c2)nnn3C)cc1CN1C[C@@H](C)Oc2ccccc2S1(=O)=O (stereo partly drawn) [Compound 11, 3-(7-(2-(2-(2-((2-(2,6-Dioxopiperidin-3-yl)-1,3-dioxoisoindolin-4-yl)amino)ethoxy)ethoxy)ethoxy)-1-methyl-1H-benzo[d][1,2,3]triazol-5-yl)-3-(4-methyl-3-(((R)-4-methyl-1,1-dioxido-3,4-dihydro-2H-benzo[b][1,4,5]oxathiazepin-2-yl)methyl)phenyl)propanoic acid]
[4]
  IC50: 0.12 µM

## Cc1ccc(C(CC(=O)O)c2cc(OC(=O)CCCOc3cccc4c3C(=O)N(C3CCC(=O)NC3=O)C4=O)c3c(c2)nnn3C)cc1CN1C[C@@H](C)Oc2ccccc2S1(=O)=O (stereo partly drawn) [Compound 5, 3-(7-((4-((2-(2,6-Dioxopiperidin-3-yl)-1,3-dioxoisoindolin-4-yl)oxy)butanoyl)oxy)-1-methyl-1H-benzo[d][1,2,3]triazol-5-yl)-3-(4-methyl-3-(((R)-4-methyl-1,1-dioxido-3,4-dihydro-2H-benzo[b][1,4,5]oxathiazepin-2-yl)methyl)phenyl)propanoic acid]
[4]
  reduction in KEAP1 binding affinity compared to inhibitor 2: greater than 3 fold

## Cc1ccc(C(CC(=O)OC(C)(C)C)c2cc(OCCCCCCCNc3cccc4c3C(=O)N(C3CCC(=O)NC3=O)C4=O)c3c(c2)nnn3C)cc1CN1C[C@@H](C)Oc2ccccc2S1(=O)=O (stereo partly drawn) [Compound 16, tert-Butyl 3-(7-((7-((2-(2,6-Dioxopiperidin-3-yl)-1,3-dioxoisoindolin-4-yl)amino)heptyl)oxy)-1-methyl-1H-benzo[d][1,2,3]triazol-5-yl)-3-(4-methyl-3-(((R)-4-methyl-1,1-dioxido-3,4-dihydro-2H-benzo[b][1,4,5]oxathiazepin-2-yl)methyl)phenyl)propanoate]
[1]
  KEAP1 degradation / expression: no impact
[2]
  HO-1 protein expression: no impact
  NQO1 protein expression: no impact
[3]
  KEAP1 degradation / expression: no impact

## C[S+]([O-])CCCCN=C=S (stereo not drawn) [sulforaphane, reference compound]
[2]
  HO-1 protein expression: but not HO-1
  NQO1 protein expression: upregulated

## Cc1ccc(C(CC(=O)O)c2cc(OCCCNC(=O)COc3cccc4c3C(=O)N(C3CCC(=O)NC3=O)C4=O)c3c(c2)nnn3C)cc1CN1C[C@@H](C)Oc2ccccc2S1(=O)=O (stereo partly drawn) [Compound 7, 3-(7-(3-(2-((2-(2,6-Dioxopiperidin-3-yl)-1,3-dioxoisoindolin-4-yl)oxy)acetamido)propoxy)-1-methyl-1H-benzo[d][1,2,3]triazol-5-yl)-3-(4-methyl-3-(((R)-4-methyl-1,1-dioxido-3,4-dihydro-2H-benzo[b][1,4,5]oxathiazepin-2-yl)methyl)phenyl)propanoic acid]
[4]
  IC50: 0.143 µM

## Cc1ccc(C(CC(=O)O)c2cc(OCCNc3cccc4c3C(=O)N(C3CCC(=O)NC3=O)C4=O)c3c(c2)nnn3C)cc1CN1C[C@@H](C)Oc2ccccc2S1(=O)=O (stereo partly drawn) [Compound 3, 3-(7-(2-((2-(2,6-Dioxopiperidin-3-yl)-1,3-dioxoisoindolin-4-yl)amino)ethoxy)-1-methyl-1H-benzo[d][1,2,3]triazol-5-yl)-3-(4-methyl-3-(((R)-4-methyl-1,1-dioxido-3,4-dihydro-2H-benzo[b][1,4,5]oxathiazepin-2-yl)methyl)phenyl)propanoic acid]
[4]
  IC50: 0.15 µM

## Cc1ccc(C(CC(=O)O)c2cc(OCCCCCCCNc3cccc4c3C(=O)N(C3CCC(=O)N(C)C3=O)C4=O)c3c(c2)nnn3C)cc1CN1C[C@@H](C)Oc2ccccc2S1(=O)=O (stereo partly drawn) [Compound 15, 3-(4-Methyl-3-(((R)-4-methyl-1,1-dioxido-3,4-dihydro-2H-benzo[b][1,4,5]oxathiazepin-2-yl)methyl)phenyl)-3-(1-methyl-7-((7-((2-(1-methyl-2,6-dioxopiperidin-3-yl)-1,3-dioxoisoindolin-4-yl)amino)heptyl)oxy)-1H-benzo[d][1,2,3]triazol-5-yl)propanoic acid]
[2]
  HO-1 protein expression: but not HO-1
  NQO1 protein expression: upregulated

## Cc1ccc(C(CC(=O)O)c2cc(OCCNC(=O)COc3cccc4c3C(=O)N(C3CCC(=O)NC3=O)C4=O)c3c(c2)nnn3C)cc1CN1C[C@@H](C)Oc2ccccc2S1(=O)=O (stereo partly drawn) [Compound 6, 3-(7-(2-(2-((2-(2,6-Dioxopiperidin-3-yl)-1,3-dioxoisoindolin-4-yl)oxy)acetamido)ethoxy)-1-methyl-1H-benzo[d][1,2,3]triazol-5-yl)-3-(4-methyl-3-(((R)-4-methyl-1,1-dioxido-3,4-dihydro-2H-benzo[b][1,4,5]oxathiazepin-2-yl)methyl)phenyl)propanoic acid]
[4]
  IC50: 0.147 µM
